Test results published in ChEMBL document CHEMBL5058577, “EUbOPEN Chemogenomics Library 2 (Multiplex)” (2022).

Test system: Fibroblast
Assay: Multiplex assay against human fibroblast
Assay type: toxicity, cell-based
Outline: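 Imaging took place on a CQ1 microscope at 37°C and 5% CO2 once compound had been added to live cells stained at seeding with Hoechst33342, BioTracker Green Microtubule Cytoskeleton Dye, MitoTracker Red and Annexin V Alexa Fluor 680. CellPathfinder machine-learning gating classed cells as Hoechst high-intensity objects or normal cells, classed normal cells as having healthy, pyknosed or fragmented nuclei, and classed pyknosed cells as mitotic or apoptotic. Tubulin, mitochondrial-mass and membrane-permeability phenotypes are per cents of the healthy-nucleus cells.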

[1] = 12 h, 1 µM, compound concentration 1 uM, replicate 1
[2] = 12 h, 1 µM, compound concentration 1 uM, replicate 2
[3] = 12 h, 10 µM, compound concentration 10 uM, replicate 1
[4] = 12 h, 10 µM, compound concentration 10 uM, replicate 2
[5] = 24 h, 1 µM, compound concentration 1 uM, replicate 1
[6] = 24 h, 1 µM, compound concentration 1 uM, replicate 2
[7] = 24 h, 10 µM, compound concentration 10 uM, replicate 1
[8] = 24 h, 10 µM, compound concentration 10 uM, replicate 2
[9] = 48 h, 1 µM, compound concentration 1 uM, replicate 1
[10] = 48 h, 1 µM, compound concentration 1 uM, replicate 2
[11] = 48 h, 10 µM, compound concentration 10 uM, replicate 1
[12] = 48 h, 10 µM, compound concentration 10 uM, replicate 2

`O=S(=O)(c1ccccc1)c1cnc2c(N3CCNCC3)cccc2c1` [INTEPIRDINE] was tested, and the “Population Apoptotic (%)” value [1] was 50%, the “Population Fragmented Nuclei (%)” value [1] was 23% and the “Population Healthy Nuclei (%)” value [1] was 67%. The “Population Hoechst High Intensity Objects (%)” value [1] was 3%, the “Population Membrane Permeable-Phenotype (%)” value [1] was 0% and the “Population Mitochondria Different-Phenotype (%)” value [1] was 2%. The “Population Mitotic Cells (%)” value [1] was 50%, the “Population Normal (%)” value [1] was 96% and the “Population Pyknosed Nuclei (%)” value [1] was 9%. For the same compound, the “Population Tubulin-Different-Phenotype (%)” value [1] was 26%, the “Total Cell Count” value [1] was 212 and the “Population Apoptotic (%)” value [2] was 34%. For the same compound, the “Population Fragmented Nuclei (%)” value [2] was 28%, the “Population Healthy Nuclei (%)” value [2] was 47% and the “Population Hoechst High Intensity Objects (%)” value [2] was 4%. The “Population Membrane Permeable-Phenotype (%)” value [2] was 7%, the “Population Mitochondria Different-Phenotype (%)” value [2] was 7% and the “Population Mitotic Cells (%)” value [2] was 65%. The “Population Normal (%)” value [2] was 95%, the “Population Pyknosed Nuclei (%)” value [2] was 24% and the “Population Tubulin-Different-Phenotype (%)” value [2] was 61%. The “Total Cell Count” value [2] was 148, the “Population Apoptotic (%)” value [3] was 75% and the “Population Fragmented Nuclei (%)” value [3] was 22%. The “Population Healthy Nuclei (%)” value [3] was 62%, the “Population Hoechst High Intensity Objects (%)” value [3] was 1% and the “Population Membrane Permeable-Phenotype (%)” value [3] was 1%. For the same compound, the “Population Mitochondria Different-Phenotype (%)” value [3] was 8%, the “Population Mitotic Cells (%)” value [3] was 25% and the “Population Normal (%)” value [3] was 98%. The “Population Pyknosed Nuclei (%)” value [3] was 14%, the “Population Tubulin-Different-Phenotype (%)” value [3] was 44% and the “Total Cell Count” value [3] was 138. For the same compound, the “Population Apoptotic (%)” value [4] was 61%, the “Population Fragmented Nuclei (%)” value [4] was 43% and the “Population Healthy Nuclei (%)” value [4] was 40%. The “Population Hoechst High Intensity Objects (%)” value [4] was 6%, the “Population Membrane Permeable-Phenotype (%)” value [4] was 5% and the “Population Mitochondria Different-Phenotype (%)” value [4] was 13%. For the same compound, the “Population Mitotic Cells (%)” value [4] was 38%, the “Population Normal (%)” value [4] was 93% and the “Population Pyknosed Nuclei (%)” value [4] was 16%. The “Population Tubulin-Different-Phenotype (%)” value [4] was 68%, the “Total Cell Count” value [4] was 136 and the “Population Apoptotic (%)” value [5] was 54%. The “Population Fragmented Nuclei (%)” value [5] was 16%, the “Population Healthy Nuclei (%)” value [5] was 72% and the “Population Hoechst High Intensity Objects (%)” value [5] was 5%. For the same compound, the “Population Membrane Permeable-Phenotype (%)” value [5] was 2%, the “Population Mitochondria Different-Phenotype (%)” value [5] was 4% and the “Population Mitotic Cells (%)” value [5] was 45%. For the same compound, the “Population Normal (%)” value [5] was 94%, the “Population Pyknosed Nuclei (%)” value [5] was 10% and the “Population Tubulin-Different-Phenotype (%)” value [5] was 28%. The “Total Cell Count” value [5] was 212, the “Population Apoptotic (%)” value [6] was 41% and the “Population Fragmented Nuclei (%)” value [6] was 32%. For the same compound, the “Population Healthy Nuclei (%)” value [6] was 44%, the “Population Hoechst High Intensity Objects (%)” value [6] was 0% and the “Population Membrane Permeable-Phenotype (%)” value [6] was 1%. The “Population Mitotic Cells (%)” value [6] was 58%, the “Population Normal (%)” value [6] was 99% and the “Population Pyknosed Nuclei (%)” value [6] was 24%. The “Population Tubulin-Different-Phenotype (%)” value [6] was 59%, the “Total Cell Count” value [6] was 151 and the “Population Apoptotic (%)” value [7] was 40%. For the same compound, the “Population Fragmented Nuclei (%)” value [7] was 28%, the “Population Healthy Nuclei (%)” value [7] was 65% and the “Population Hoechst High Intensity Objects (%)” value [7] was 1%. The “Population Membrane Permeable-Phenotype (%)” value [7] was 0%, the “Population Mitochondria Different-Phenotype (%)” value [7] was 7% and the “Population Mitotic Cells (%)” value [7] was 60%. For the same compound, the “Population Normal (%)” value [7] was 98%, the “Population Pyknosed Nuclei (%)” value [7] was 6% and the “Population Tubulin-Different-Phenotype (%)” value [7] was 50%. The “Total Cell Count” value [7] was 152, the “Population Apoptotic (%)” value [8] was 91% and the “Population Fragmented Nuclei (%)” value [8] was 39%. The “Population Healthy Nuclei (%)” value [8] was 50%, the “Population Hoechst High Intensity Objects (%)” value [8] was 4% and the “Population Membrane Permeable-Phenotype (%)” value [8] was 3%. For the same compound, the “Population Mitochondria Different-Phenotype (%)” value [8] was 15%, the “Population Mitotic Cells (%)” value [8] was 8% and the “Population Normal (%)” value [8] was 95%. For the same compound, the “Population Pyknosed Nuclei (%)” value [8] was 10%, the “Population Tubulin-Different-Phenotype (%)” value [8] was 67% and the “Total Cell Count” value [8] was 123. The “Population Apoptotic (%)” value [9] was 66%, the “Population Fragmented Nuclei (%)” value [9] was 22% and the “Population Healthy Nuclei (%)” value [9] was 69%. For the same compound, the “Population Hoechst High Intensity Objects (%)” value [9] was 5%, the “Population Membrane Permeable-Phenotype (%)” value [9] was 0% and the “Population Mitochondria Different-Phenotype (%)” value [9] was 2%. The “Population Mitotic Cells (%)” value [9] was 33%, the “Population Normal (%)” value [9] was 94% and the “Population Pyknosed Nuclei (%)” value [9] was 7%. For the same compound, the “Population Tubulin-Different-Phenotype (%)” value [9] was 34%, the “Total Cell Count” value [9] was 213 and the “Population Apoptotic (%)” value [10] was 52%. For the same compound, the “Population Fragmented Nuclei (%)” value [10] was 39%, the “Population Healthy Nuclei (%)” value [10] was 45% and the “Population Hoechst High Intensity Objects (%)” value [10] was 3%. For the same compound, the “Population Membrane Permeable-Phenotype (%)” value [10] was 1%, the “Population Mitotic Cells (%)” value [10] was 48% and the “Population Normal (%)” value [10] was 96%. For the same compound, the “Population Pyknosed Nuclei (%)” value [10] was 15%, the “Population Tubulin-Different-Phenotype (%)” value [10] was 54% and the “Total Cell Count” value [10] was 170. For the same compound, the “Population Apoptotic (%)” value [11] was 63%, the “Population Fragmented Nuclei (%)” value [11] was 23% and the “Population Healthy Nuclei (%)” value [11] was 67%. The “Population Hoechst High Intensity Objects (%)” value [11] was 3%, the “Population Membrane Permeable-Phenotype (%)” value [11] was 1% and the “Population Mitochondria Different-Phenotype (%)” value [11] was 15%. For the same compound, the “Population Mitotic Cells (%)” value [11] was 36%, the “Population Normal (%)” value [11] was 96% and the “Population Pyknosed Nuclei (%)” value [11] was 8%. For the same compound, the “Population Tubulin-Different-Phenotype (%)” value [11] was 47%, the “Total Cell Count” value [11] was 139 and the “Population Apoptotic (%)” value [12] was 40%. The “Population Fragmented Nuclei (%)” value [12] was 48%, the “Population Healthy Nuclei (%)” value [12] was 38% and the “Population Hoechst High Intensity Objects (%)” value [12] was 6%. For the same compound, the “Population Membrane Permeable-Phenotype (%)” value [12] was 6%, the “Population Mitochondria Different-Phenotype (%)” value [12] was 6% and the “Population Mitotic Cells (%)” value [12] was 60%. For the same compound, the “Population Normal (%)” value [12] was 93%, the “Population Pyknosed Nuclei (%)” value [12] was 12% and the “Population Tubulin-Different-Phenotype (%)” value [12] was 57%. For the same compound, the “Total Cell Count” value [12] was 125.
